In brackets after ≈: the same amount, converted by molar mass.
Experiments:
Assay type in all cases: functional
Bacillus subtilis = assay: Antimicrobial activity against Bacillus subtilis RCMB 010063 assessed as diameter of zone inhibition at 5 mg/ml after 24 hrs by agar well diffusion assay; conditions: RCMB 010063, 24 h, read-out: DIZ
Procedure, shortened: (§1)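 Agar well diffusion: 100 µL of 1 x10^8 CFU/mL bacteria was spread on nutrient agar. 10 mm wells received 100 µL of compound at 5 mg/mL in DMSO, or ampicillin or gentamycin standards at 1 mg/mL. DMSO served as negative control. Plates were incubated 24 h at 37 °C. Inhibition zone diameter (mm) was measured as the mean of triplicates.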

Aspergillus clavatus [1] = assay: Antimicrobial activity against Aspergillus clavatus RCMB 02593 assessed as diameter of zone inhibition at 5 mg/ml after 72 hrs by agar well diffusion assay; conditions: RCMB 02593, 72 h, read-out: DIZ
Procedure, shortened: (§2)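 Fungi (1 x10^6 CFU/mL, 100 µL) were spread on Sabouraud dextrose agar. 10 mm wells were loaded with 100 µL of test solution at 5 mg/mL in DMSO, or amphotericin B standard at 1 mg/mL. A DMSO negative control was included. Plates were incubated 72 h at 28 °C. Inhibition zone diameter (mm) was recorded as the average of triplicate runs.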

Proteus vulgaris = assay: Antimicrobial activity against Proteus vulgaris RCMB 010085 assessed as diameter of zone inhibition at 5 mg/ml after 24 hrs by agar well diffusion assay; conditions: RCMB 010085, 24 h, read-out: DIZ; procedure, shortened: as §1
Staphylococcus aureus = assay: Antimicrobial activity against Staphylococcus aureus RCMB 010027 assessed as diameter of zone inhibition at 5 mg/ml after 24 hrs by agar well diffusion assay; conditions: RCMB 010027, 24 h, read-out: DIZ; procedure, shortened: as §1
Candida albicans [2] = assay: Antimicrobial activity against Candida albicans RCMB 05035 after 72 hrs by macro-tube dilution technique; conditions: RCMB 05035, 72 h
Procedure, shortened: (§3)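 Twofold macro-tube dilution following NCCLS guidance, run in malt extract broth. 10 mg compound in 2.0 mL DMSO in tube 1 was serially diluted 1:1 through tube 14 into 1.0 mL broth; tube 15 was the control. Culture was suspended to turbidity in 5.0 mL broth, 0.2 mL was diluted into 40 mL, and 1.0 mL was added per tube. Incubation was 72 h at 30 °C. MIC was the lowest concentration with no growth.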

Klebsiella pneumoniae = assay: Antimicrobial activity against Klebsiella pneumoniae RCMB 010093 assessed as diameter of zone inhibition at 5 mg/ml after 24 hrs by agar well diffusion assay; conditions: RCMB 010093, 24 h, read-out: DIZ; procedure, shortened: as §1
[3] = test system: Staphylococcus epidermidis; assay: Antimicrobial activity against Staphylococcus epidermidis RCMB 010024 assessed as diameter of zone inhibition at 5 mg/ml after 24 hrs by agar well diffusion assay; conditions: RCMB 010024, 24 h, read-out: DIZ; procedure, shortened: as §1
Candida albicans [4] = assay: Antimicrobial activity against Candida albicans RCMB 05035 assessed as diameter of zone inhibition at 5 mg/ml after 72 hrs by agar well diffusion assay; conditions: RCMB 05035, 72 h, read-out: DIZ; procedure, shortened: as §2
Shigella flexneri = assay: Antimicrobial activity against Shigella flexneri RCMB 0100542 assessed as diameter of zone inhibition at 5 mg/ml after 24 hrs by agar well diffusion assay; conditions: RCMB 0100542, 24 h, read-out: DIZ; procedure, shortened: as §1
Aspergillus fumigatus [5] = assay: Antimicrobial activity against Aspergillus fumigatus RCMB 02564 after 72 hrs by macro-tube dilution technique; conditions: RCMB 02564, 72 h; procedure, shortened: as §3
Aspergillus fumigatus [6] = assay: Antimicrobial activity against Aspergillus fumigatus RCMB 02564 assessed as diameter of zone inhibition at 5 mg/ml after 72 hrs by agar well diffusion assay; conditions: RCMB 02564, 72 h, read-out: DIZ; procedure, shortened: as §2
Aspergillus clavatus [7] = assay: Antimicrobial activity against Aspergillus clavatus RCMB 02593 after 72 hrs by macro-tube dilution technique; conditions: RCMB 02593, 72 h; procedure, shortened: as §3

SMILES	zone of inhibition at 5000 µg/mL (Bacillus subtilis)	zone of inhibition at 5000 µg/mL (Aspergillus clavatus [1])	zone of inhibition at 5000 µg/mL (Proteus vulgaris)	zone of inhibition at 5000 µg/mL (Staphylococcus aureus)	MIC (Candida albicans [2])	zone of inhibition at 5000 µg/mL (Klebsiella pneumoniae)	zone of inhibition at 5000 µg/mL [3]	zone of inhibition at 5000 µg/mL (Candida albicans [4])	zone of inhibition at 5000 µg/mL (Shigella flexneri)	MIC (Aspergillus fumigatus [5])	zone of inhibition at 5000 µg/mL (Aspergillus fumigatus [6])	MIC (Aspergillus clavatus [7])
CCOC(=O)c1c(SC)nn(-c2ccc3ccccc3n2)c1N	19.8 mm	19.3 mm	0 mm	15.8 mm	1.95 µg/mL (≈ 5.94 µM)	0 mm	17.8 mm	20.3 mm	0 mm	7.81 µg/mL (≈ 23.8 µM)	18.7 mm	7.81 µg/mL (≈ 23.8 µM)
COc1ccc(C2CC(c3ccc(Oc4ccc5ccccc5n4)cc3)=NN2)cc1 (stereo not given)	13.7 mm	14.2 mm	14.3 mm	13.1 mm	–	16.2 mm	14.6 mm	12.1 mm	14.3 mm	–	13.5 mm	–
CSc1nn(-c2ccc3ccccc3n2)c(N)c1C#N	19.8 mm	15.9 mm	12.3 mm	18.9 mm	–	15.3 mm	16.2 mm	16.8 mm	16.2 mm	–	15.7 mm	–
N#Cc1c(-c2cccc(Cl)c2)nn(-c2ccc3ccccc3n2)c1N	13.3 mm	13.2 mm	0 mm	10.3 mm	–	0 mm	11.6 mm	15.2 mm	0 mm	–	12.3 mm	–
COc1ccc(C2=NN(c3ccccc3)C(c3ccc(Oc4ccc5ccccc5n4)cc3)C2)cc1 (stereo not given)	0 mm	14.5 mm	13.5 mm	12.1 mm	–	15.9 mm	13.1 mm	11.6 mm	14.4 mm	–	16.2 mm	–
Clc1ccccc1C1CC(c2ccc(Oc3ccc4ccccc4n3)cc2)=NN1c1ccccc1 (stereo not given)	16.4 mm	0 mm	12.4 mm	14.8 mm	–	13.3 mm	0 mm	9.3 mm	0 mm	–	12.3 mm	–
COc1ccc(C(=O)/C=C/c2ccc(Oc3ccc4ccccc4n3)cc2)cc1	0 mm	11.5 mm	0 mm	8.7 mm	–	7.2 mm	10.6 mm	0 mm	0 mm	–	10.7 mm	–
COc1ccc(C2=NNC(c3ccc(Oc4ccc5ccccc5n4)cc3)C2)cc1 (stereo not given)	19.4 mm	12.8 mm	16.2 mm	16.2 mm	–	0 mm	18.6 mm	11.6 mm	15.4 mm	–	15.6 mm	–

From ChEMBL document CHEMBL4138150, “Quinoline derivatives bearing pyrazole moiety: Synthesis and biological evaluation as possible antibacterial and antifungal agents” (2018)
